In this experiment the test system is male C57BL/6J mice. Kind of experiment: Mouse tail suspension test. The format is in vivo. The settings on record: 30 minutes, vs water vehicle. A digest of the protocol:
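Mice suspended by the tail with adhesive tape from a metal bar 30 cm high. Drugs given i.p. 30 min before testing. Reference inhibitors were in sterile water; test compounds were in DMSO at 2% (0.01 mL/g) or 100% (0.002 mL/g). Immobility time was scored by a blinded observer from 6-min video, n = 7–9, with one-way ANOVA and Tukey posthoc.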

Consider `CNCCCN1c2ccccc2CCc2ccccc21` [desipramine], for which the “Immobility time in tail suspension test” value (3 mg/kg i.p.) is given as “decreased immobility times”.

Consider `COCCCC/C(=N\OCCN)c1ccc(C(F)(F)F)cc1` [fluvoxamine], for which, where the note is “10 mg/kg i.p.”, the “Immobility time in tail suspension test” value is on record as “decreased immobility times”.
